# A selection: hits, their analogues and other compounds. The true share with any hit is near 1.2%.
# SUMO HTRF inh: blocks human SUMOylation mediated by UBC9 | P63279 | HTRF SUMOylation assay, SAE1/SAE2 + UBC9, in vitro | inhibition, % at 35 µM | hit rate 0.36% among 290,000 | AID 2006; in the data active = inhibition above about 50%, passing the limit was not always enough
# TDP2 absorb: TDP2 (human) inhibition, absorbance primary screen | O95551 | recombinant TDP2, T5PNP hydrolysis, p-nitrophenol absorbance 415 nm | inhibition, % at 12.8 µM | hit rate 0.34% among 370,000 | AID 720702;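 active = inhibition above the mean of all tested compounds plus 3 SD, set per campaign, cut at about 25% in these data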;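 also: 0% = DMSO with enzyme and 100% = buffer with substrate but no TDP2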
# Target sequence (O95551 whole entry, looked up): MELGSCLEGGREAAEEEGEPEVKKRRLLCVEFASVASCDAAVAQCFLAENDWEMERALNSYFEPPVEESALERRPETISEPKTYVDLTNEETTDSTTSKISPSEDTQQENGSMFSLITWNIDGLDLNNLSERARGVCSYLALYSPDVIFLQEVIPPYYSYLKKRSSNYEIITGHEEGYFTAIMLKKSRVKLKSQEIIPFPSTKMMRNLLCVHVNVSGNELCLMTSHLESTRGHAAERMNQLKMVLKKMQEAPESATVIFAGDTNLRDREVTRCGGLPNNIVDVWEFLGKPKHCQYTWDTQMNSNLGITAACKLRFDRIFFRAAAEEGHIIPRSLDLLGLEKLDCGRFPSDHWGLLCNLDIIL
#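 Test system: Human TDP2 enzyme | Reagent: 5 mM T5PNP | Compound dosing: 12.8 µM single point, 1% DMSO | Incubation: Enzyme reaction with compound for 2 h at 37 °C | Technique: p-Nitrophenol epi absorbance | Read-out: % inhibition relative to enzyme-containing and enzyme-free wells | Benchmarks: High control without enzyme, low control DMSO plus TDP2 | Replicates: Singlicate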
# Fh CTSL1 inh: counter-screen for PFM18AAP inhibitors: inhibitors of F. hepatica cathepsin L1. recombinant F. hepatica cathepsin L1, Z-Leu-Arg-MCA fluorescence. hit rate 0.49% among 300,000. inhibition, % at 5.96 µM. AID 1906;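 active = inhibition above the mean of all tested compounds plus 3 SD, set per screening campaign, cut at about 17% in these data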;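 also: 0% = plate median of test compound wells and 100% = 1 µM Z-Phe-Ala-diazomethylketone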
# NSD2 HMT inh: blocks human histone methyltransferase NSD2; NSD2 peptide methylation, AlphaScreen, 120 min; AID 743445; inhibition, % at 12.5 µM; O96028; hit rate 0.54% among 310,000; in the data active = inhibition above about 50%
# TDP2 inh conf: human TDP2 inhibition, confirmation | shares compounds with TDP2 absorb | recombinant human TDP2, absorbance read-out | inhibition, % at 12.8 µM | hit rate 22% among 1,100; in the data active = inhibition above about 25%;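 also: 0% = vehicle with enzyme and 100% = no enzyme buffer only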
# Alpha artifact: AlphaScreen assay artifact in NSD2 counter-screen | AlphaScreen artifact counterscreen, preloaded methylated H4 peptide | shares compounds with NSD2 HMT inh | AC35, µM (doses to about 10 µM), for inactives: at the top dose activity change, negative = signal loss | hit rate 9.4% among 1,500; call rule not given here
# Numbers without * were called inactive; / = not tested or not shown.
SMILES,SUMO HTRF inh,TDP2 absorb,Fh CTSL1 inh,NSD2 HMT inh,TDP2 inh conf,others
COC(=O)c1cccc(-c2ccc(C(c3c(C)[nH][nH]c3=O)c3c(C)[nH][nH]c3=O)o2)c1,/,57*,0,107*,32*,Alpha artifact=-5%
O=C(N=Nc1c(O)[nH]c2ccc([N+](=O)[O-])cc12)c1ccccc1[N+](=O)[O-],9,35*,7,10,23,
COc1ccc(N2C(=O)c3n[nH]c(C)c3C2c2ccccc2)cc1 (configuration not stated),/,7,/,/,/,
O=C(Cc1ccccc1)NC1(O)C(=O)c2ccccc2C1=O,35,64*,34*,101*,62*,Alpha artifact=2%
CC1OC(Nc2cccc3ccccc23)C(O)C(O)C1O (configuration not stated),72,34*,9,65*,14,Alpha artifact=-2%
COC(=O)c1ccccc1-c1ccc(C(c2c(C)[nH][nH]c2=O)c2c(C)[nH][nH]c2=O)o1,97,78*,4,196*,36*,Alpha artifact=1%
CCC(=O)Nc1ccc(C2=NNC(=NCC3CCCO3)SC2)cc1 (configuration not stated),/,/,/,-7,/,
S=C(Nc1ccc2nsnc2c1)N1CCCCC1,95,76*,0,61*,54*,Alpha artifact=9%
CC(C)(C)c1ccc(CC(=O)N2CCC2(C)C(=O)NCCC#N)cc1 (configuration not stated),/,-2,/,-3,/,
CCOC(=O)COc1ccccc1C(=O)c1cnn(-c2ccccc2)c1,3,5,-1,-13,/,
CN1C(=O)c2cc(NS(=O)(=O)c3ccc(F)cc3)ccc2OC[C@H]2O[C@@H](CC(=O)NCC(F)(F)F)CC[C@@H]21,/,5,/,/,/,
CCOC(=O)[C@]12CCC=C1N(Cc1ccc(Cl)cc1Cl)C(=O)[C@H](CC(=O)N1CCOCC1)C2,/,-3,/,/,/,
Cc1sc2nc(SCC(=O)c3ccc(O)c(O)c3)n(C)c(=O)c2c1C,/,-2,/,6,/,
CCOC(=O)c1c(-c2ccc(Br)cc2)csc1/N=C/C1C(=O)CC(C)(C)CC1=O,/,/,/,-1,/,
O=C(COC(=O)[C@@H]1CCCN1S(=O)(=O)c1ccc(Cl)cc1)NCC(F)(F)F,9,1,-12,-1,/,
CCCCC(=Nc1ccc(N)cc1)C1=C(O)C(C(=O)OC)C(C)(C)CC1=O (configuration not stated),36,60*,3,1,17,
Cc1cc(C(=O)CSc2nnnn2C)c(C)n1CCc1ccc(F)cc1,19,-2,-3,3,/,
CN(C)/C=C1\C=C2C(=O)c3ccccc3N2C1=O,11,8,4,144*,/,Alpha artifact=-3%
C/C(=C\C(=O)c1ccc(Cl)cc1)Nc1ccc(N2CCOCC2)cc1,16,20,1,-1,/,
O=C(Cn1cnc([N+](=O)[O-])c1)Nc1ccc(F)c(Cl)c1,-1,29*,/,-2,-8,
O=C(NC1(O)C(=O)c2ccccc2C1=O)c1ccc(C(F)(F)F)cc1,90*,37*,57*,108*,83*,Alpha artifact=0%
Cc1cc(Br)cc(C=Nc2ccc(N3CCOCC3)cc2)c1O,/,34*,-4,-2,-8,
O=C(CNC(=O)c1ccco1)OCc1ccccc1Cl,/,5,/,-1,/,
Cc1ccc(C(=O)Nc2c(-c3ccc(Cl)cc3)[nH][nH]c2=O)cc1,/,61*,/,/,27*,
Cc1c(N)c(C(C)(C)C)cc(C(C)(C)C)c1[N+](=O)[O-],-29,2,2,0,/,
SMILES,SUMO HTRF inh,TDP2 absorb,Fh CTSL1 inh,NSD2 HMT inh,TDP2 inh conf,others
CS(=O)(=O)c1nc(S(=O)(=O)c2ccc(Cl)cc2)c(NCCCN2CCOCC2)s1,10,27*,2,1,1,
N#C/C(=C\c1ccc(O)c(O)c1)C(=O)Nc1cccc2ncccc12,/,-9,1,115*,/,Alpha artifact=4.8µM*
CCC(CO)Oc1cc(NC(=O)c2cccc(OC)c2)c2ncn(C(C)C)c2c1 (configuration not stated),/,26*,/,/,31*,
Cc1oc2c(c(C)cc3oc(=O)c(CC(=O)N[C@@H](CC(C)C)C(=O)O)c(C)c32)c1C,48,9,/,4,/,
O=C(NC(N1CCCCCC1)C(Cl)(Cl)Cl)c1ccccc1Cl (configuration not stated),11,1,0,27,/,
CC(C)NC[C@H](O)COc1cccc2[nH]ccc12,-7,-2,86*,/,/,
